697 NFkB inh – inhibitors of the PMA/ionomycin-induced NF-kB reporter in 697 B cells; inhibition, % at 4 µM; AID 435022; 330,000 tested, 0.33% active; 697 B-cell NF-kB luciferase reporter, 16 h; in the data active means inhibition above about 35%
aDG glyco up – increases alpha dystroglycan glycosylation | Pro5-aDG cells, alpha-DG glycosylation AlphaScreen (IIH6); 0% Pro5, 100% B10-LARGE cell signal | 360,000 tested, 0.22% active | activation, % at 10 µM | AID 624168;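 active means activation of at least 8% versus controls, or a plate z-score of at least 8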;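 further: Pro5 are CHO cells carrying HIG-tagged alpha-DG that lacks glycosylation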
Jurkat NFkB inh – lowers PMA/ionomycin-induced NF-kB signal in Jurkat cells; AID 435003; 330,000 tested, 0.53% active; inhibition, % at 4 µM; PMA/ionomycin-induced NF-kB luciferase reporter, luminescence; in the data active means inhibition above about 50%
MPTP inh – blocks calcium-induced mitochondrial swelling. isolated mouse mitochondria, Ca2+ swelling absorbance, 30 min. inhibition, % at 10 µM. 360,000 tested, 1.4% active;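 active means inhibition of 50% or more, scaled per plate between neutral and stimulator controls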
NR2E3 ag-1 – agonists of human NR2E3 nuclear receptor; CHO-S Gal4-NCOR/VP16-NR2E3 two-hybrid, luciferase; inhibition of corepressor binding, % at 3.98 µM; 360,000 tested, 0.35% active; AID 602229;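 active means inhibition above the mean of all tested compounds plus 3 SD, cut at about 70% in these data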;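 further: higher means lower luciferase signal from less NR2E3 corepressor binding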
Target sequence (Q9Y5X4 whole entry, looked up, the tested form may be a part): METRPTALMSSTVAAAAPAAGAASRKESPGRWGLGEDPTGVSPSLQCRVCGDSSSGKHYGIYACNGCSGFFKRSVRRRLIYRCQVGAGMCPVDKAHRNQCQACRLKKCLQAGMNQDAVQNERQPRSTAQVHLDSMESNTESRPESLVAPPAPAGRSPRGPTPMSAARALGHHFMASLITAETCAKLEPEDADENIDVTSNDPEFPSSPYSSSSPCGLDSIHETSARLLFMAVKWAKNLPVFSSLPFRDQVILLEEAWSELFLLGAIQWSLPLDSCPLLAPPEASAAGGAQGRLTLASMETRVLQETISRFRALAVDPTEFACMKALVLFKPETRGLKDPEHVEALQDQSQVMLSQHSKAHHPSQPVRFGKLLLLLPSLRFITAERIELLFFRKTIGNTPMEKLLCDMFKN
NR2E3 ag-2 – agonists of human nuclear receptor NR2E3; Q9Y5X4; GST-NR2E3/biotin-RetCOR TR-FRET, 1536-well; inhibition of corepressor binding, % at 4.78 µM; 320,000 tested, 0.12% active; AID 2300;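 active means percent inhibition above the cutoff of mean plus 3 SD of all tested compounds, set per screening campaign, cut at about 20% in these data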
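Test system: GST-NR2E3 and biotin-RetCOR proteins | Quantity: 1.35 nM GST-tagged NR2E3 final | Medium: Tris pH 7.5 | Also added: 7 nM biotin-RetCOR | Dosing: Compound at 4.8 µM, single dose | Timing: 5 h at 4 °C | Detection: Time-resolved FRET | Read-out basis: Percent inhibition | Benchmarks: Biotin wells as high control, 0.6% DMSO wells as low control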
Rh123 counter – Rhodamine 123 counter-screen of mitochondrial pore hits. shares compounds with MPTP inh. isolated mitochondria, membrane potential, Rhodamine 123 fluorescence. inhibition, % at 10 µM. 5,000 tested, 78% active; in the data active means inhibition above about 22%
MPTP swell DR – MPTP inhibition, dose response swelling confirmation | shares compounds with MPTP inh | isolated mitochondria swelling, absorbance | IC50, µM | 780 tested, 58% active; in the data active means IC50 below about 20 µM
MPTP counter DR – active in counter-screen for permeability transition pore inhibitors | shares compounds with MPTP inh | isolated mitochondria counterscreen, fluorescence read-out | IC50, µM | 780 tested, 49% active | AID 651564; in the data active means IC50 below about 80 µM
Each line names hits and unclear results; the compound was inactive in the other large screens (follow-up assays come after a bar, where shown). The list is not random: actives were taken first. Their share in the collection is about 2.4%.

CCCCCCc1cc2cc(C(=O)OCC)c(=O)oc2cc1O	MPTP inh 93 | Rh123 counter 87
Cc1ccccc1/C=N/Nc1ccnc2cc(Cl)ccc12	MPTP inh 98.9 (no result: 697 NFkB inh, Jurkat NFkB inh) | Rh123 counter 91.3
COc1ccc(NC(=O)c2cc(-c3cc(C)cc(C)c3O)n[nH]2)cc1Cl	MPTP inh 95 | Rh123 counter 63
CCCOc1cccc(-c2nn(-c3ccccc3)cc2/C=C(\C#N)C(=O)NCCCn2ccnc2)c1	none
O=C(Nc1cc(C(F)(F)F)cc(C(F)(F)F)c1)Nc1cnn(-c2ccc([N+](=O)[O-])cc2)c1C(F)(F)F	MPTP inh 88 | Rh123 counter 63
Cc1cc(OC(F)F)ccc1NC(=O)Nc1ccc([N+](=O)[O-])cc1	MPTP inh 98.8 | Rh123 counter 86.0
Cc1cccc(NC(=O)c2ccccn2)c1C	none
O=C(Nc1ccc(-c2nc3ccccc3o2)cc1)c1ccc(N2CCOCC2)c([N+](=O)[O-])c1	MPTP inh 87.0 | Rh123 counter 64.2
Cn1nccc1C(=O)NC(=S)Nc1sc2c(c1C#N)CCCCC2	none
COc1ccc(C(c2c(N)[nH]c(=S)[nH]c2=O)c2c(N)[nH]c(=S)[nH]c2=O)cc1	none
Cc1cccc(C)c1NC(=O)CN(C)S(=O)(=O)c1ccc(-c2ccc(=O)[nH]n2)s1	none
COc1ccc(NC(=S)N(CCCN2CCOCC2)Cc2ccco2)cc1	none
O=C(CN1C(=O)S/C(=C\c2ccccc2)C1=O)Nc1cc([N+](=O)[O-])ccc1O	MPTP inh 57.8 | Rh123 counter 79.1
CC(CN1CC(=O)NC(=O)C1)N1CC(=O)NC(=O)C1 (stereo unspecified)	none (no result: 697 NFkB inh, Jurkat NFkB inh, NR2E3 ag-2)
CC(=O)c1ccc2c(c1)N(CCCN(C)C)c1ccccc1S2	none (no result: 697 NFkB inh, Jurkat NFkB inh, NR2E3 ag-2)
Cc1cccc(S(=O)(=O)Nc2nc3ccccc3nc2Nc2ccc3c(c2)OCO3)c1	MPTP inh 96.6 | Rh123 counter 64.7
O=C(Nc1ccc(Cl)cc1)Nc1nnc(Cc2ccc([N+](=O)[O-])cc2)s1	MPTP inh 83 | Rh123 counter 63
O=C(CSc1ncn[nH]1)N1N=C2/C(=C/c3ccccc3)CCCC2C1c1ccccc1 (stereo unspecified)	none
CCCCc1c(Cc2ccccc2)ncn1CCc1ccccc1OC	MPTP inh 85 (no result: 697 NFkB inh, Jurkat NFkB inh, NR2E3 ag-2) | Rh123 counter 114
CC(C)CC(=O)NC(c1ccccc1Cl)c1c(O)ccc2ccccc12 (stereo unspecified)	MPTP inh 76.3 | Rh123 counter 85.5
O=C(Nc1c(F)cc(F)cc1Br)c1cc(-c2ccc(O)cc2)on1	MPTP inh 92.5 | Rh123 counter 23.0
CN(C)CCCN(C(=O)c1ccc2c(c1)CCCC2)c1nc2ccc(Cl)cc2s1	MPTP inh 90 | Rh123 counter inactive
O=C(COc1ccc(C(=O)c2ccc(F)cc2)cc1)Nc1cccc(S(=O)(=O)N2CCOCC2)c1	none (no result: NR2E3 ag-2)
O=C(/C(=N\Nc1ccc([N+](=O)[O-])cc1)Sc1nnnn1-c1ccccc1)c1ccccc1	MPTP inh 94 | Rh123 counter 90
COC(=O)c1ccc(CSc2ccccc2NC(=S)Nc2cccc(C(F)(F)F)c2)o1	MPTP inh 86 (no result: 697 NFkB inh, Jurkat NFkB inh, NR2E3 ag-2) | Rh123 counter 90
Cc1[nH]n(-c2ccccc2)c(=O)c1C(c1cccc([N+](=O)[O-])c1O)c1c(C)[nH]n(-c2ccccc2)c1=O	MPTP inh 103 | Rh123 counter 65
Clc1ccc2c(N/N=C/c3cccnc3)ccnc2c1	none
